Broadly, the Inhibition is the share of the control response that was lost under treatment.

Activity calls are given as the source filed them. The calls are words filed in the database; no cut-off is given here.

Inhibition and inhibition data for three compounds are collected here from ChEMBL document CHEMBL1127562, “N-substituted spirosuccinimide, spiropyridazine, spiroazetidine, and acetic acid aldose reductase inhibitors derived from isoquinoline-1,3-diones. 2” (J Med Chem, 1994).

Assay [1] relates to Rattus norvegicus. Kind of assay: Tested for in vivo inhibition of galactitol accumulation in the lens of galactose-fed rats at the dose of 27.5 (mg/kg/day). The class given is functional, Lens of camera-type eye.
The subject of assay [2] is Rattus norvegicus. Kind of assay: Tested for in vivo inhibition of galactitol accumulation in the sciatic nerve of galactose-fed rats at the dose of 27.5 (mg/kg/day). The class given is functional. The method in brief:
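Rats were given a 20% galactose diet for 4 days, with the test compound administered in the diet. Sciatic nerve galactitol accumulation was measured, and activity is given as % inhibition at the stated daily dose (mg/kg/day). Values are mean ± SEM, n = 6 animals; p < 0.01 unless indicated. NS means no significant inhibition of polyol accumulation.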

Assay [3] deals with Rattus norvegicus. Kind of assay: Tested for in vivo inhibition of galactitol accumulation in the sciatic nerve of galactose-fed rats at the dose of 50.5 (mg/kg/day). The assay is classed as functional. The method in brief: (§1)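 Rats fed a 20% galactose diet for 4 days, with test compound given in the diet at the stated daily dose (mg/kg/day). Read-out is inhibition of galactitol (polyol) accumulation in sciatic nerve. Values are % inhibition, mean ± SEM of six animals; p < 0.01 unless marked (some p < 0.05). NS = no significant inhibition of polyol accumulation. Tolrestat was the reference standard.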

Assay [4] addresses Aldo-keto reductase family 1 member B1 (Bos taurus) (UniProt P16116). Kind of assay: Inhibition of aldose reductase activity in partially purified bovine lens preparation at 10e-5 M. In short, it runs like this: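 Partially purified bovine lens aldose reductase. Reduction of DL-glyceraldehyde substrate followed spectrophotometrically. Activity expressed as average inhibition at the tested concentrations, 1×10^-5, 1×10^-6, 1×10^-7 and 4×10^-6 M as printed; IC50 in M where given.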

Assay [5] has as its system Rattus norvegicus. Kind of assay: Tested for in vivo inhibition of galactitol accumulation in the lens of galactose-fed rats at the dose of 50.5 (mg/kg/day). The class given is functional, Lens of camera-type eye.
In assay [6] the test system is Rattus norvegicus. Kind of assay: Tested for in vivo inhibition of galactitol accumulation in the sciatic nerve of galactose-fed rats at the dose of 9.5 (mg/kg/day). The assay is classed as functional. The method in brief:
as §1

As to `CN1C(=O)c2ccc(Br)cc2C2(CC(=O)N2)C1=O` (configuration not stated), the Inhibition with Rattus norvegicus [1] is recorded as 36%; in the assay on Rattus norvegicus [2] it was 54%.
Regarding `NN1C(=O)CC2(C1=O)C(=O)N(Cc1ccc(Br)cc1F)C(=O)c1ccc(F)cc12` (configuration not stated), the results for the Inhibition in the assay with Rattus norvegicus [3] and with Rattus norvegicus [5] were 75% and 54%, respectively. The inhibition entry in assay [4] was “inactive”.
As to `CN1C(=O)CC2(C1=O)C(=O)N(Cc1nc3cc(C(F)(F)F)ccc3s1)C(=O)c1ccccc12` (configuration not stated), the inhibition entry in assay [4] is “inactive”. In addition, in the assay on Rattus norvegicus [6], the Inhibition amounted to 82%.
